# Results of several laboratories.
# Lines come from different studies, so protocols differ.
# Organism: Mycolicibacterium smegmatis
# Effect on: microbial growth
Structure (SMILES),technique,strain,time,MIC
NNC(=O)c1ccncc1,agar dilution,,,12.5 µg/mL
CC(C)=CCC/C(C)=C/CNCCOc1cccc2ccccc12,,,,12 µg/mL
C[C@@H]([C@H](N)C(=O)N[C@H](C(=O)O)[C@H]1O[C@@H](n2ccc(=O)[nH]c2=O)[C@H](O)[C@@H]1O)[C@H](O)c1ccc(O)cn1,resazurin,ATCC607,72 h,> 50 µg/mL
CN[C@H](CC(C)C)C(=O)N[C@H]1C(=O)N[C@@H](CC(N)=O)C(=O)N[C@H]2C(=O)N[C@H]3C(=O)N[C@H](C(=O)N[C@H](C(=O)O)c4cc(O)cc(O)c4-c4cc3ccc4O)[C@H](O)c3ccc(c(Cl)c3)Oc3cc2cc(c3O[C@@H]2O[C@H](CO)[C@@H](O)[C@H](O)[C@H]2O[C@H]2C[C@](C)(N)[C@H](O)[C@H](C)O2)Oc2ccc(cc2Cl)[C@H]1O,resazurin,MC^2155,24 h,0.78 µg/mL
CO[C@H]1/C=C/O[C@@]2(C)Oc3c(C)c(O)c4c(O)c(c(/C=N/N5CCN(C)CC5)c(O)c4c3C2=O)NC(=O)/C(C)=C\C=C\[C@H](C)[C@H](O)[C@@H](C)[C@@H](O)[C@@H](C)[C@H](OC(C)=O)[C@@H]1C,,,,2 µg/mL
C/C(=N\NC(=N)N)c1cccc(/C(C)=N/NC(=N)N)c1,,MC2155,,15.6 to 31.3 µM
CO[C@H]1/C=C/O[C@@]2(C)Oc3c(C)c(O)c4c(O)c(c(/C=N/N5CCN(C)CC5)c(O)c4c3C2=O)NC(=O)/C(C)=C\C=C\[C@H](C)[C@H](O)[C@@H](C)[C@@H](O)[C@@H](C)[C@H](OC(C)=O)[C@@H]1C,broth dilution,,,162 µM
CO[C@H]1/C=C/O[C@@]2(C)Oc3c(C)c(O)c4c(O)c(c(/C=N/N5CCN(C)CC5)c(O)c4c3C2=O)NC(=O)/C(C)=C\C=C\[C@H](C)[C@H](O)[C@@H](C)[C@@H](O)[C@@H](C)[C@H](OC(C)=O)[C@@H]1C,broth dilution,ATCC607,,> 200 µg/mL
CC(C)=CCC/C(C)=C/CNCCNC1C2CC3CC(C2)CC1C3 (stereo not drawn),,,,3.1 µg/mL
CNC(=O)c1cc(Oc2ccc(NC(=O)Nc3ccc(Cl)c(C(F)(F)F)c3)cc2)ccn1,,MC2155,,50 µM
O=C(Nc1ccccc1)Nc1ncc([N+](=O)[O-])s1,agar dilution,MC^2155,,> 100 µM
CC(C)=CCC/C(C)=C/COCC(=O)NC1C2CC3CC(C2)CC1C3 (stereo not drawn),,,,25 µg/mL
